Reference: ChEMBL document CHEMBL4602607, “Hit-to-Lead Optimization of Benzoxazepinoindazoles As Human African Trypanosomiasis Therapeutics” (J Med Chem, 2020)

What was measured:
[1] = Intrinsic clearance in rat hepatocytes assessed per 10^6 cells by LC-MS/MS analysis; assay type: ADME, cell-based, Hepatocyte
Summary of the method: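 Rat hepatocyte incubation, samples analysed by LC/MS/MS; intrinsic clearance reported in µL/min/1 million cells.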

[2] = Distribution coefficient, logD of compound; assay type: physicochemical; conditions: octanol/water
[3] = Intrinsic clearance in human liver microsomes assessed per mg protein by LC-MS/MS analysis; assay type: ADME, Microsome
[4] = Cmax in NMRI mouse at 10 mg/kg, ip measured up to 24 hrs by LC-MS/MS analysis; assay type: ADME, organism-based; parameters: dose 10 mg/kg, route intraperitoneal; conditions: in vivo
[5] = Half life in NMRI mouse at 10 mg/kg, ip measured up to 24 hrs by LC-MS/MS analysis; assay type: ADME, organism-based; conditions: in vivo
[6] = Ratio of drug concentration in brain to blood in NMRI mouse at 10 mg/kg, ip measured at 0.5 hrs by LC-MS/MS analysis; assay type: ADME, organism-based; conditions: brain and blood, read-out: BBR
[7] = Ratio of drug concentration in brain to blood in NMRI mouse at 10 mg/kg, ip measured at 4 hrs by LC-MS/MS analysis; assay type: ADME, organism-based; conditions: brain and blood, read-out: BBR
in vivo = conditions: NMRI, mouse, ip, 10 mg/kg

Compound	hepatocyte CLint [1] [µL/min/10^6 cells]	logD [2]	other results
Nc1cccc(-c2cc3c4c(n[nH]c4c2)Nc2ccccc2O3)n1	220	3.7	
CCOc1cc(-c2ccnc(N)n2)cc2[nH]nc(N)c12		1.7	CLH [3]: 25 µL/min; Cmax [4]: 3603 ng/mL; t1/2 [5]: 53.6 min; Kp at 0.5 h [6]: 0.155; Kp at 4 h [7]: 0.214; Tmax at 24 h (in vivo): 15 to 300 min
CN(C)c1cc(-c2cc3c4c(n[nH]c4c2)Nc2ccccc2O3)nc(N)n1	44	> 4.4	
Cn1nc2c3c(cc(-c4ccnc(N)n4)cc31)Oc1ccccc1N2	12	> 4.3	Cmax [4]: 615 ng/mL; t1/2 [5]: 63.6 min; Kp at 0.5 h [6]: 2.39; Kp at 4 h [7]: 2.12; Tmax at 24 h (in vivo): 15 to 300 min
CN(C)c1nccc(-c2cc3c4c(n[nH]c4c2)Nc2ccccc2O3)n1	29	> 3.9	
Nc1nccc(-c2cc3c4c(n[nH]c4c2)N[C@@H]2CCC[C@H]2O3)n1			hepatocyte CLint ([1]; read-out: CLH): 52 µL/min/1e6 cells; logD ([2]; read-out: logD): 2.8
Nc1nc(-c2cc3c4c(n[nH]c4c2)Nc2ccccc2O3)cc(N2CCCCC2)n1	25	4.6	
CNc1cc(-c2cc3c4c(n[nH]c4c2)Nc2ccccc2O3)nc(N)n1	45	> 4.2	
CNc1nccc(-c2cc3c4c(n[nH]c4c2)Nc2ccccc2O3)n1	45	3.8	
c1ccc2c(c1)Nc1n[nH]c3cc(-c4ccncn4)cc(c13)O2	68	3.5	
CC(C)Nc1cc(-c2cc3c4c(n[nH]c4c2)Nc2ccccc2O3)nc(N)n1	32	4.9	

Further lines, with some results ahead:

hepatocyte CLint [1] [µL/min/10^6 cells]	logD [2]	Compound	other results
26		CCNc1cc(-c2cc3c4c(n[nH]c4c2)Nc2ccccc2O3)nc(N)n1	
16	3.4	CN1CCN(c2cc(-c3cc4c5c(n[nH]c5c3)Nc3ccccc3O4)nc(N)n2)CC1	
47		c1ccc2c(c1)Nc1n[nH]c3cccc(c13)O2	logD ([2]; read-out: logD): > 4
56	4.1	Nc1ccnc(-c2cc3c4c(n[nH]c4c2)Nc2ccccc2O3)n1	
73	3.8	Nc1cc(-c2cc3c4c(n[nH]c4c2)Nc2ccccc2O3)ncn1	
41.4		COCc1cc(-c2cc3c4c(n[nH]c4c2)Nc2ccccc2O3)nc(N)n1	
